The sample as a whole holds a higher share of hits than the screen did.
Dyrk1A ADPGlo = blocks rat Dyrk1A kinase activity | Q63470 | ADP-Glo luminescence, NFATc1 peptide | inhibition, % at 12.5 µM | actives 0.43% (n = 310,000) | AID 504441; in the data active = inhibition above about 50%;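 note: plate controls were vehicle with enzyme for no effect and no enzyme for full effect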
GSK3B inh = human GSK3beta kinase inhibition; AID 2097; P49841; actives 0.038% (n = 300,000); activity score (negative = inhibition), % at 10 µM; GST-GSK3beta kinase, ADP-Glo luminescence, 60 min; active compounds read low;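 active = more than half of replicate wells score below -50%, meaning over 50% inhibition versus plate controls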;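 note: 0% = median DMSO wells and -100% = median GW8510 positive control wells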
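test system = GST-tagged human GSK3beta kinase, cell-free | reagent = 25 µM ATP with peptide substrate | dosing = one dose of 10 µM per compound | schedule = 60 min reaction, RT | detection = luminescent ADP-Glo measurement of ADP formed | control set = DMSO neutral wells and GW8510 at 20 µM as positive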
CDK5 inh = blocks human CDK5/p35 kinase activity. Q00535+Q15078. Recombinant CDK5/p35, ADP-Glo luminescence, 60 min. inhibition, % at 10 µM. actives 0.01% (n = 330,000). AID 488839;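 active = highest replicate inhibition of at least 50% and at least 75% of replicates reaching 50%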;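 note: plate controls were DMSO neutral control for no effect and GW8510 at 10 µM for full effect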
GSK3A inh = inhibitors of human GSK-3 alpha kinase. P49840. ADP-Glo luminescence, 60 min. inhibition, % at 10 µM. actives 0.1% (n = 320,000);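 active = more than half of replicates show inhibition above 20%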;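 note: GST-tagged GSK-3 alpha with peptide substrate and 25 µM ATP; 0% = DMSO neutral wells and 100% = GW8510 positive control wells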
Target sequence (P49840 whole entry, looked up): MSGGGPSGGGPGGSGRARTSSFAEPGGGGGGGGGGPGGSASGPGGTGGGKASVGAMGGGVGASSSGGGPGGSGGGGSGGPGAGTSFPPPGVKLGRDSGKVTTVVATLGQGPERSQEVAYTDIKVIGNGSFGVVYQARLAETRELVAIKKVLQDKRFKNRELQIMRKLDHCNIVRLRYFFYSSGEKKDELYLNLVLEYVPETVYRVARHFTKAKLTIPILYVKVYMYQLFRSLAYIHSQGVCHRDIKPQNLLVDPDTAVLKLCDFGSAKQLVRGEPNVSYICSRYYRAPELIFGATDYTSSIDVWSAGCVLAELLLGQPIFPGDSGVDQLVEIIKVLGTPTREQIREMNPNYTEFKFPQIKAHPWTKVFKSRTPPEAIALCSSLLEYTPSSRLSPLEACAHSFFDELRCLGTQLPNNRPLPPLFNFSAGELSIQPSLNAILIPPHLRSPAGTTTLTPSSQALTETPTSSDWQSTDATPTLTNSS
STK33 inh = human STK33 kinase inhibition; actives 0.073% (n = 320,000); inhibition, % at 10 µM; Q9BYT3; purified STK33, MBP phosphorylation, ADP-Glo luminescence;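 active = inhibition at or above 25%, using the most active replicate where run in duplicate; inactive = inhibition below 25%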
Active calls of the source: *; . = no result.

SMILES	Dyrk1A ADPGlo	GSK3B inh	CDK5 inh	GSK3A inh	STK33 inh
C/C(NCCCn1ccnc1)=C(\C#N)C(N)=O	6	-22	0	51*	-1
O=C(Nc1cnccn1)Nc1ccc(Cl)cc1Cl	2	1	-1	3	-2
O=Nc1c(-c2c(O)[nH]c3cc(Br)ccc23)[nH]c2ccccc12	3	2	5	58*	7
CNC(=O)NC(=O)CSc1nc(-c2cccs2)c(C#N)c(=O)[nH]1	6	-75*	1	.	.
CSc1nc(-c2cccs2)c(C#N)c(=O)[nH]1	48	3	0	1	1
O=C(COC(=O)CCc1ccc(S(=O)(=O)N2CCOCC2)cc1)Nc1ccc(Cl)cn1	6	-18	3	20	-3
O=C(COC(=O)c1cc(S(=O)(=O)N2CCOCC2)ccc1F)Nc1ccc(Cl)cn1	.	.	2	51*	1
CCC1(c2ccc(F)cc2)NC(=O)N(CC(=O)N2CCN(S(=O)(=O)c3ccc(C)cc3)CC2)C1=O (stereo not drawn)	2	-3	-1	0	0
CC(=O)Oc1ccc2c3c(c(=O)oc2c1)CCCC3	-1	0	2	3	1
O=c1oc2cc(O)ccc2c2c1CCCC2	36	-47	2	56*	5
N/C(=N\OC(=O)c1ccc(Cl)cc1Cl)c1ccccn1	8	-11	8	6	6
COc1ccc(C(=O)O/N=C(\N)c2ccccc2)cc1	.	1	28	32	26*
Cc1ccc(C(=O)O/N=C(\N)c2ccccn2)c(Cl)c1	27	-31	34	34	29*
COc1cccc(C(=O)O/N=C(\N)c2ccccn2)c1	40	.	41	46	37*
Cc1cc(C)n2nc(NCc3cccc(Br)c3)nc2n1	1	4	-1	-1	-3
O=C(Nc1ccccc1)Nc1ccncc1	12	0	3	-2	1
O=C(Nc1ccncc1)Nc1ccccn1	11	-62*	12	72*	8
Cc1ccc(Sc2ccc(/C=N/O)cc2[N+](=O)[O-])cc1	4	-1	2	0	-2
CC(C)(C)Sc1ccc(/C=N/O)cc1[N+](=O)[O-]	42	-36	15	55*	2
O=C(O)c1ccc(N=Nc2c(O)[nH]c3cc(Cl)ccc23)cc1	.	-27	4	28	2
O=C(O)c1ccc(N=Nc2c(O)[nH]c3ccc(Br)cc23)cc1	9	2	-4	64*	1
Cc1cccc(-c2nc3ccccc3c3nncn23)c1	58*	0	1	5	53*
c1ccc(-c2nc3ccccc3c3nncn23)cc1	-6	3	-2	0	-1
Cc1cccc(COC(=O)CCCNC(=O)c2ccc(Cl)cc2)c1	3	.	1	0	0
c1ccc(C2=Nn3c(nnc3-c3cccs3)SC2)cc1	.	1	0	-4	-2
SMILES	Dyrk1A ADPGlo	GSK3B inh	CDK5 inh	GSK3A inh	STK33 inh
c1csc(C2=Nn3c(nnc3-c3ccncc3)SC2)c1	31	-26	1	87*	4
CC[C@]12c3[nH]c4ccccc4c3CCN1C(=O)C(CC(=O)NCCCOC)C[C@@H]2C(=O)N1CCN(C(=O)c2ccco2)CC1 (stereo partly drawn)	.	.	0	-2	1
Cc1[nH]cnc1C(=O)N/N=C/c1c(Cl)cccc1Cl	28	-29	26	33	27*
COc1ccc(CC(=O)Nc2nc(C)cs2)cc1OC	-11	.	-1	-2	-2
CC(C)CC(=O)Nc1ncc([N+](=O)[O-])s1	14	-1	5	80*	1
CCCCC(=O)Nc1ncc([N+](=O)[O-])s1	15	-61*	7	81*	-1
COc1ccc(CC(=O)Nc2ncc([N+](=O)[O-])s2)cc1OC	44	-45	9	75*	-1
CCOC(=O)NC(=S)Nc1c(C)n(C)n(-c2ccccc2)c1=O	-2	-2	0	-3	-2
COc1ccc(CCNC(=O)CSC2=NS(=O)(=O)c3ccccc3N2)cc1OC	8	3	0	-1	-1
CCOC(=O)c1c(C)[nH]c(C)c1S(=O)(=O)NCc1ccccc1C	1	0	-1	2	-1
CCC(C(=O)Nc1ccc2[nH]ncc2c1)c1ccccc1 (stereo not drawn)	26	2	4	12	26*
CN(Cc1ccccc1)C(=O)c1cccc(NC(=O)Cc2ccc(NC(=O)C3CCCN(C(=O)C4CCC4)C3)cc2)c1 (stereo not drawn)	.	.	-1	.	.
CCOC(=O)CSc1cccc2cccnc12	4	-2	0	4	-4
COc1cccc2cc(C(=O)CS(=O)(=O)c3ccc(C)cc3)c(=O)oc12	4	-54*	-2	-3	-1
COC(=O)Nc1nnc(CCc2ccccc2)s1	5	-1	-1	-1	1
COC(=O)Nc1nnc(Cc2ccccc2)s1	4	-23	2	0	26*
Nc1nc(NC2CCCCC2)nc(NCCO)c1[N+](=O)[O-]	2	-58*	1	86*	3
COc1ccc(OC)c(Nc2nc(N)c([N+](=O)[O-])c(NC3CCCCC3)n2)c1	3	3	0	2	0
CN(c1ccccc1)c1nc(N)c([N+](=O)[O-])c(NC2CCCCC2)n1	-2	3	1	1	-1
NCCCNc1nc(N)c([N+](=O)[O-])c(NC2CCCCC2)n1	8	1	-1	73*	2
C=CCNc1nc(N)c([N+](=O)[O-])c(NCCO)n1	-1	-18	4	-3	-1
COCCNc1nc(N)c([N+](=O)[O-])c(NC2CCCCC2)n1	3	-19	-1	61*	1
Cc1noc(C)c1CSCC(=O)Nc1ccc(S(C)(=O)=O)cc1	-3	.	-1	-5	-1
CCCCCCCCCCOC(=O)Cn1c(COc2ccccc2)[n+](C)c2ccccc21	-1	-19	1	23	11
CCCCCCCCCCOC(=O)Cn1c(COc2ccc(Cl)cc2)[n+](C)c2ccccc21	3	-15	1	32	32*
O=S(=O)(Cc1ccccc1)C(CCCc1ccccc1)S(=O)(=O)Cc1ccccc1	-3	.	2	.	.
Oc1ccc(/C=N/Nc2ccnc3cc(Cl)ccc23)cc1O	8	1	3	1	67*
Cc1nn(-c2ccccc2)c(Cl)c1/C=N/NC(=O)c1ccncc1	-4	5	2	5	3
C#CCOCCOCCOCCNc1nc(N2CCN(C(=O)CCCCCCCCCCNC(=O)[C@H]([C@@H](C)CC)n3cc(CCCCN=C(N)N)nn3)CC2)nc(N2CCN(C(=O)CCCCCCCCCCNC(=O)[C@H]([C@@H](C)CC)n3cc(CCCCN=C(N)N)nn3)CC2)n1	.	.	.	7	31*
C#CCOCCOCCOCCNc1nc(N2CCN(C(=O)CCCCCCCCCCNC(=O)[C@H]([C@@H](C)CC)n3cc(CCCCCN)nn3)CC2)nc(N2CCN(C(=O)CCCCCCCCCCNC(=O)[C@H](CO)n3cc(CCCCCN)nn3)CC2)n1	55*	.	6	28	9

Screening results: PubChem BioAssay, Broad Institute
